Assay [1] has as its system HUVEC. Kind of assay: Growth inhibitory activity against human umbilical vein endothelial cells (HUVEC) proliferation using MTT colorimetric method. It counts as functional, cell-based. Summed up:
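HUVEC seeded at 10,000 cells/well in growth-factor-containing EGM-2 and left 4 h to adhere. Compounds diluted in medium were added, followed by 72 h incubation at 37 in humidified 5% CO2. Viability was read by MTT colorimetric assay. IC50 came from nonlinear regression.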

The test system of assay [2] is HUVEC. Kind of assay: Percentage inhibition against growth factor induced tube formation by human umbilical vein endothelial cells (HUVEC) at 10 ug/mL concentration. It counts as functional. The essentials: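 HUVEC plated at 5000 cells/well on solidified Matrigel and incubated 16 h at 37 in humidified 5% CO2, with compound at 10 μg/mL, in triplicate. Cells were then stained with toluidine blue in 4% paraformaldehyde and photographed. A blinded observer counted tube branches per well. Inhibition was expressed relative to untreated control.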

Structures are written as SMILES. In brackets after ≈: the same amount, converted by molar mass.

`C=C[C@](C)(O)CC[C@@H]1[C@@]2(C)CCCC(C)(C)[C@@H]2CC[C@@]1(C)O` [SCLAREOL] gave a 50% inhibitory concentration (IC50) in the assay on HUVEC [1] of more than 50 µg/mL.
Molecule `C=C1[C@@H](O[Si](C)(C)C(C)(C)C)C[C@H]2C(C)(C)CCC[C@]2(C)[C@H]1C[C@H](O)c1ccoc1` displayed an inhibition at 10 µg/mL in the assay with HUVEC [2] of 20%. Moreover, half-maximal inhibition in the assay on HUVEC [1] (IC50) required 7.71 µg/mL (≈ 17.8 µM).
In the assay with HUVEC [1], `CC1(C)CCC[C@]2(C)[C@H]3CC(=O)O[C@]3(C)CC[C@@H]12` gave an IC50 of more than 50 µg/mL.
The molecule `C=C1[C@@H](O[Si](C)(C)C(C)(C)C)C[C@H]2C(C)(C)CCC[C@]2(C)[C@H]1/C=C/c1ccoc1` displayed an inhibition at 10 µg/mL in the assay on HUVEC [2] of 22%. The same molecule showed an IC50 in the assay on HUVEC [1] of more than 50 µg/mL.
For `C=C1[C@@H](O)C[C@H]2C(C)(C)CCC[C@]2(C)[C@H]1C[C@H](O)c1ccoc1` the same measures were 10% and 29.7 µg/mL (≈ 93.2 µM).
Consider `C=C1[C@H](O[Si](C)(C)C(C)(C)C)C[C@H]2C(C)(C)CCC[C@]2(C)[C@H]1/C=C/c1ccoc1`, for which testing at 10 µg/mL in the assay with HUVEC [2] gave an inhibition of 5%. For the same molecule, the IC50 with HUVEC [1] is more than 50 µg/mL.
For `C=C1[C@@H](O[Si](C)(C)C(C)(C)C)C[C@H]2C(C)(C)CCC[C@]2(C)[C@H]1C[C@@H](O)c1ccoc1` the same measures were 10% and 3.76 µg/mL (≈ 8.69 µM).
Taken in the same sequence, the figures for `C=C1[C@@H](O)C[C@H]2C(C)(C)CCC[C@]2(C)[C@H]1C[C@@H](O)c1ccoc1` were 0% and 15 µg/mL (≈ 47.2 µM).
Regarding `C=C1[C@@H](O)C[C@H]2C(C)(C)CCC[C@]2(C)[C@H]1/C=C/c1ccoc1` [CORONARIN A], 10 µg/mL produced 55% inhibition with HUVEC [2]. In the assay with HUVEC [1], this molecule registered an IC50 of 4.22 µg/mL (≈ 14 µM).
For `C=C1[C@H](O)C[C@H]2C(C)(C)CCC[C@]2(C)[C@H]1/C=C/c1ccoc1` the same measures were 90% and 3.12 µg/mL (≈ 10.4 µM).

The record behind these values is ChEMBL document CHEMBL1145734, “A study on the synthesis of antiangiogenic (+)-coronarin A and congeners from (+)-sclareolide” (Bioorg Med Chem Lett, 2003).
